The target in data set [1] is T1, Enoyl-[acyl-carrier-protein] reductase [NADH] (Mycobacterium tuberculosis, UniProt P9WGR1).
T1 sequence (P9WGR1 whole entry): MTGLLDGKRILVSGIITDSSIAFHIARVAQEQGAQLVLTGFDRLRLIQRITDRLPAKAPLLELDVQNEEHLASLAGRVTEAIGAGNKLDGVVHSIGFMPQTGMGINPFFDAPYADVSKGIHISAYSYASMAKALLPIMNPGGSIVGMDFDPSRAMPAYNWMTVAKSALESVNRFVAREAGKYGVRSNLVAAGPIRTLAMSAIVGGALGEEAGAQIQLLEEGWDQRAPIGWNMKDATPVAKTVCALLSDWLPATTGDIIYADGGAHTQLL
In words: Inhibition of Mycobacterium tuberculosis full length inhA expressed in Escherichia coli BL21 preincubated for 15 mins by fluorescence based assay in presence of NADH.

In data set [2] the test system is Mycobacterium tuberculosis. Put plainly: Antimycobacterial activity against Mycobacterium tuberculosis H37Rv ATCC 27294 assessed as parasite growth inhibition after 7 days by Alamar Blue assay. The data set is classed as functional. The settings on record: H37Rv ATCC 27294, 168 h.
Data set [3] has as its target T1, Enoyl-[acyl-carrier-protein] reductase [NADH]. Put plainly: Inhibition of wild type Mycobacterium tuberculosis inhA.
Data set [4] concerns Mycobacterium tuberculosis. In words: Antitubercular activity against Mycobacterium tuberculosis. The class given is functional.
In data set [5] the target is T2, Adenosine receptor A1 (Homo sapiens, UniProt P30542).
T2 sequence (P30542 whole entry): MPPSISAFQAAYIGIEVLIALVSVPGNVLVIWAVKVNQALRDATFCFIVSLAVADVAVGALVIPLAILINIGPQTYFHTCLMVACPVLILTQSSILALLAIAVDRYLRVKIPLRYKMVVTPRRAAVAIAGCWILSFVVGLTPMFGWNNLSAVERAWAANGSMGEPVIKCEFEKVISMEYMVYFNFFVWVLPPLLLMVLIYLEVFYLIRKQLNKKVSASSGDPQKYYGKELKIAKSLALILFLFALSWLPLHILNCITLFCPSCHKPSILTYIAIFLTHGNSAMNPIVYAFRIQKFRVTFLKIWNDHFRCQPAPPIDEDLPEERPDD
Put plainly: Inhibition of adenosine A1 receptor (unknown origin).

For data set [6], the target named is Phosphodiesterase 4 (Homo sapiens, UniProt P27815+Q08499+Q07343+Q08493). In words: Inhibition of PDE4 (unknown origin). The class given is protein assay.
The target of data set [7] is Cytochrome P450 3A4 (Homo sapiens, UniProt P08684). Put plainly: Inhibition of CYP3A4 (unknown origin). The data set is classed as ADME.
Cytochrome P450 3A4, sequence (P08684 whole entry): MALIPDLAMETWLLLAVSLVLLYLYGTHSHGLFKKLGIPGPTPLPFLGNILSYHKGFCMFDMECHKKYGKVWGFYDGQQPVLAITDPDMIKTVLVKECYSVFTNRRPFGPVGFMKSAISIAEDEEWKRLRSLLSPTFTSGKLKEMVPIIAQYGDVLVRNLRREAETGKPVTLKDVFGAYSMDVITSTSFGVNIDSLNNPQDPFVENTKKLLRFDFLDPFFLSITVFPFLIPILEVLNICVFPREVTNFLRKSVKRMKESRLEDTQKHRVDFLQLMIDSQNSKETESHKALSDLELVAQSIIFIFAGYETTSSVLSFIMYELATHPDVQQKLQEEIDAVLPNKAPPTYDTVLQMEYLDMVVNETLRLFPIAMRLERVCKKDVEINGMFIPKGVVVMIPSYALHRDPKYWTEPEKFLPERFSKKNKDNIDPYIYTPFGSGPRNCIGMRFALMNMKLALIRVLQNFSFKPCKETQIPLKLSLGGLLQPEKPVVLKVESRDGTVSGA
Data set [8] in a line: Fraction unbound in plasma (unknown origin). The class given is ADME, cell-free.
Data set [9] is described as follows: Cytotoxicity against human A549 cells assessed as growth inhibition after 7 days by Alamar Blue assay. The settings on record: read-out: MIC. The data set is classed as cell-based. In general terms: Resazurin is reduced to fluorescent resorufin, in cell work by metabolically active cells.
Data set [10] is described as follows: Aqueous solubility of the compound. Conditions: buffer. The data set is classed as physicochemical.
Data set [11] has as its target 5-hydroxytryptamine receptor 2B (Homo sapiens, UniProt P41595). Put plainly: Inhibition of 5HT2B receptor (unknown origin).
In data set [12] the target is T3, Enoyl-[acyl-carrier-protein] reductase [NADH] (Mycobacterium tuberculosis) (UniProt P9WGR1).
T3 sequence (whole entry): T1 sequence (P9WGR1 whole entry)

The target in data set [13] is T1, Enoyl-[acyl-carrier-protein] reductase [NADH]. In words: Binding affinity to Mycobacterium tuberculosis NAD+-bound form of full length inhA (1 to 255) by isothermal titration calorimetry assay. An outline of the steps: (§1)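 InhA titrated with compound by isothermal titration calorimetry, either as apo enzyme or pre-bound to NADH or NAD+ cofactor. No enoyl-ACP substrate was present. ITC data were used mainly to derive Kd and binding stoichiometry.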
Background: ITC needs no label: the signal is the heat of the interaction.

For data set [14], the target named is T3, Enoyl-[acyl-carrier-protein] reductase [NADH] (Mycobacterium tuberculosis). This is another data set of the same source.
For data set [15] the target is unchanged. This is another data set of the same source.
For data set [16], the target named is T1, Enoyl-[acyl-carrier-protein] reductase [NADH]. In words: Binding affinity to Mycobacterium tuberculosis NADH-bound form of full length inhA (1 to 255) by SPR assay. (In general: In SPR one partner is held on a chip, and binding of the other changes the refractive index at the surface.)
In data set [17] the target is T3, Enoyl-[acyl-carrier-protein] reductase [NADH] (Mycobacterium tuberculosis). Conditions: 50 uM.
For data set [18] the target is unchanged. Conditions: 50 uM. The source holds these as a separate data set.
The target of data set [19] is T1, Enoyl-[acyl-carrier-protein] reductase [NADH]. In words: Binding affinity to Mycobacterium tuberculosis NADH-bound form full length inhA (1 to 255) by isothermal titration calorimetry assay. An outline of the steps: as §1
Data set [20] concerns the target T4, Adenosine receptor A3 (Homo sapiens) (UniProt P0DMS8).
T4 sequence (whole entry): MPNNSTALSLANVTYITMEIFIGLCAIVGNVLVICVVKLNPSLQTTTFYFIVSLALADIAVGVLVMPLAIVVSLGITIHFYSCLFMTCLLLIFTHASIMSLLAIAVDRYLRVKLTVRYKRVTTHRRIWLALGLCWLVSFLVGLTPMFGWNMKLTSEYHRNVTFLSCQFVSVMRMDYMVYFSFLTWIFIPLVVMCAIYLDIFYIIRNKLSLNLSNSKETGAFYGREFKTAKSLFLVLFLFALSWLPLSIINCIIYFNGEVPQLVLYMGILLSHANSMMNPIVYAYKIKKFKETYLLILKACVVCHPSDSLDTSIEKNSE
In words: Inhibition of adenosine A3 receptor (unknown origin) at 30 uM.

The species named for data set [21] is Homo sapiens. Put plainly: Inhibition of angiotensin receptor (unknown origin) at 30 uM.
For data set [22], the target named is T5, Adenosine receptor A1 (Homo sapiens) (UniProt P30542).
T5 sequence (whole entry): T2 sequence (P30542 whole entry)
Put plainly: Inhibition of adenosine A1 receptor (unknown origin) at 30 uM.

Converted amounts (≈) assume the structure as drawn.

5-hydroxytryptamine receptor 2B, sequence (P41595 whole entry): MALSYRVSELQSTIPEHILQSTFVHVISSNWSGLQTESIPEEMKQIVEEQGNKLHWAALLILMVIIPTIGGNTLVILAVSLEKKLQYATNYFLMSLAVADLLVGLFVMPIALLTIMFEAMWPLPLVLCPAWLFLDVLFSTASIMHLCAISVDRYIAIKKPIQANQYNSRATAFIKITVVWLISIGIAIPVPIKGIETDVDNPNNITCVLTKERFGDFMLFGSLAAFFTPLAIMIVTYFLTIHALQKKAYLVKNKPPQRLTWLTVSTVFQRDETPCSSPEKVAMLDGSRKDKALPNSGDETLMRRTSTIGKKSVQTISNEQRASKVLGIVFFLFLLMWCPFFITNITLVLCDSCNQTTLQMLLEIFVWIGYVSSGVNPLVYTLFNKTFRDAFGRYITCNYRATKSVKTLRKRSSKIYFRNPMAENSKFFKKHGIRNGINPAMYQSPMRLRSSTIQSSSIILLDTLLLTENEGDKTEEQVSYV

`Cc1csc(C(C)(O)c2nnc(Nc3cc(C4CC4)n(Cc4c(F)cccc4F)n3)s2)n1` (racemic): the IC50 in [1] came to 0.97 µM. Moreover, the MIC in data set [2] was greater than 12.5 µM.
For the compound `CCCCCCc1ccc(Oc2ccccc2C)c(O)c1`, the IC50 in [3] turned out to be 0.022 µM.
Turning to `CO[C@H]1/C=C/O[C@@]2(C)Oc3c(C)c(O)c4c(O)c(c(/C=N/N5CCN(C)CC5)c(O)c4c3C2=O)NC(=O)/C(C)=C\C=C\[C@H](C)[C@H](O)[C@@H](C)[C@@H](O)[C@@H](C)[C@H](OC(C)=O)[C@@H]1C` [RIFAMPIN], the MIC in [2] turned out to be 0.007 mg/L.
On the same count and under the same terms, the same measure for `COc1c(N2C[C@@H]3CCCN[C@@H]3C2)c(F)cc2c(=O)c(C(=O)O)cn(C3CC3)c12` [MOXIFLOXACIN]: 0.12 mg/L.
Take `Cc1csc(C(C)(O)c2nnc(NC(=O)c3ccn(Cc4c(F)cccc4F)n3)s2)n1` (racemic): in [1], the IC50 came out at 34 µM. Also, in [2], the MIC was greater than 100 µM.
For the compound `CC/C(C)=C1\OC(=O)[C@H](C)[C@H](O)[C@H](Cc2cccnc2)NC(=O)[C@@H](NC(=O)c2ncccc2O)[C@@H](C)OC1=O` [PYRIDOMYCIN], in data set [4], the MIC came to 0.57 µM (≈ 0.308 µg/mL).
Consider `NNC(=O)c1ccncc1` [ISONIAZID], for which the MIC in data set [2] came to 0.03 mg/L; in [4], 0.05 µM (≈ 0.00686 µg/mL).
Regarding `Oc1cc(Cl)ccc1Oc1ccc(Cl)cc1Cl` [TRICLOSAN], in data set [4], the minimal inhibitory concentration (MIC) was 64 µM (≈ 18.5 µg/mL).
Take `Cc1csc(C(C)(O)c2nnc(NCC3CN(Cc4c(F)cccc4F)C(=O)O3)s2)n1` (racemic): the concentration for half-maximal inhibition (IC50) in [1] was 0.4 µM. Besides, in data set [2], the MIC was greater than 100 µM.
Take `Cc1csc(C(C)(O)c2nnc(Nc3cnn(Cc4c(F)cccc4F)c3)s2)n1` (racemic): in data set [1], the IC50 came out at 0.234 µM. In addition, the MIC in data set [2] worked out at 7.5 µM.
With `Cc1csc(C(C)(O)c2nnc(Nc3nccc(Cc4c(F)cccc4F)n3)s2)n1` (racemic), the IC50 in data set [1] was less than 0.002 µM. In [2], the MIC came out at 12.5 µM.
In the case of `Cc1csc(C(C)(O)c2nnc(NC(=O)Cc3c(F)cccc3F)s2)n1` (racemic), the IC50 in data set [5] is 21 µM; in data set [6], 23 µM; in data set [1], 0.2 µM; in data set [7], greater than 50 µM; in data set [11], 64 µM. In data set [8], this compound came in with a fraction unbound of 0.019. Further, in [2], the MIC came to 3.75 µM. Moreover, the MCC at 168 h in data set [9] was greater than 100 µM. The amount in solution in [10] (solubility) came to 26 µM (≈ 10.3 µg/mL).
In the case of `Cc1csc([C@](C)(O)c2nnc(Nc3ccn(Cc4c(F)cccc4F)n3)s2)n1`, the Tm in data set [12] came out at 55.2 °C; in data set [14], 54.2 °C; in [15], 56.5 °C. Besides, the figures for the 50% inhibitory concentration (IC50) in data set [1] and in [7] were 0.003 µM and 1.9 µM, respectively. Besides, the Kd in data set [13] was 9.3 µM; in [16] it was 0.0115 µM; in [19], 0.0137 µM. The same compound showed a fraction unbound in data set [8] of 0.034. Further, the minimum inhibitory concentration (MIC) in data set [2] was determined as 0.19 µM. The results for the ΔTm in [17] and in [18] were 69.3 °C and 55 °C, respectively. Moreover, in data set [9], the MCC at 168 h was found to be 78 µM. Besides, the concentration in solution in data set [10] (solubility) came to 208 µM (≈ 90.4 µg/mL).
Regarding `Cc1csc(C(C)(O)c2nnc(Nc3ccn(Cc4c(F)cccc4F)n3)s2)n1` (racemic), in data set [1], the IC50 came out at 0.004 µM. In [2], the MIC stood at 0.5 µM.
Take `Cc1csc(C(C)(O)c2nnc(Nc3cccc(Cc4c(F)cccc4F)n3)s2)n1` (racemic): the IC50 in [1] is less than 0.002 µM. Also, the MIC in [2] was found to be 3.13 µM.
With `COC(=O)c1cnc2ccc(C#N)cc2c1NCCCc1ccccc1`, the IC50 in [1] came to 0.02 µM. For the same compound, the MIC in data set [2] was greater than 64 µM.
In the case of `Cc1csc(C(C)(O)c2nnc(Nc3ncn(Cc4c(F)cccc4F)n3)s2)n1` (racemic), the inhibition in data set [20] was 70%; in data set [21], 69%; in [22], 63%. The IC50 in data set [1] was found to be 0.03 µM; in data set [7], 48 µM. This compound gave a fraction unbound in data set [8] of 0.143. In [2], the MIC was found to be 0.391 µM. In addition, the MCC at 168 h in [9] is greater than 100 µM. The compound further came in with a solubility in [10] of 69 µM (≈ 30 µg/mL).
As to `O=C1CC(c2nc3ccccc3n2Cc2ccccc2)CN1C1CCCCC1` (configuration not stated), the IC50 in [1] worked out at 1 µM. In addition, in [2], the MIC is greater than 64 µM.

The IC50 is the concentration that gives 50% inhibition. What is called MIC is the lowest concentration found to suppress growth. As usually defined, the fraction unbound is the share of the substance not bound to proteins or other matrix. Low readings indicate little free substance, high ones much free substance. In general, solubility refers to how much of the substance goes into solution per volume. High values mean a readily soluble substance, low ones a poorly soluble substance. One may read the Kd as the constant that tells how readily two partners part at equilibrium. Read a high Kd as weaker binding. A word on the ΔTm: it is the shift of the melting midpoint relative to a reference. The term inhibition denotes the drop in the measured response relative to a control, in per cent. Low readings indicate little suppression, high ones strong suppression.

These data come from ChEMBL document CHEMBL3085704, “Methyl-thiazoles: a novel mode of inhibition with the potential to develop novel inhibitors targeting InhA in Mycobacterium tuberculosis” (J Med Chem, 2013).
